pIC50: −log10 of the molar value.
Key:
Type in all cases: functional, cell-based
[1] = test system: HepG2; assay: Cytotoxicity against human HepG2 cells by MTT assay
Procedure, shortened: (§1)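 In vitro cytotoxicity testing against a panel of eight cultured human tumor lines. Tissue origins: Lovo (colorectal cancer), Hepg2 (hepatoma), OSRC-2 (renal carcinoma), A549 (lung epithelial carcinoma), SKOV3 (ovarian carcinoma), HeLa (cervical cancer), MCF-7 (breast cancer) and SGC-7901 (gastric adenocarcinoma).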

[2] = test system: OS-RC-2; assay: Cytotoxicity against human OS-RC2 cells by MTT assay; procedure, shortened: as §1
[3] = test system: A549; assay: Cytotoxicity against human A549 cells by MTT assay; procedure, shortened: as §1
[4] = test system: SK-OV-3; assay: Cytotoxicity against human SKOV3 cells by MTT assay; procedure, shortened: as §1
[5] = test system: HeLa; assay: Cytotoxicity against human HeLa cells by MTT assay; procedure, shortened: as §1
[6] = test system: MCF7; assay: Cytotoxicity against human MCF7 cells by MTT assay; procedure, shortened: as §1
[7] = test system: SGC-7901; assay: Cytotoxicity against human SGC7901 cells by MTT assay; procedure, shortened: as §1
[8] = test system: LoVo; assay: Cytotoxicity against human LoVo cells by MTT assay; procedure, shortened: as §1

Measured: pIC50

CC1=C2[C@@H]3O[C@H](O)C4=C3[C@@](C)(C[C@@H]2OC1=O)[C@@H]1C[C@H]41 [CHLORAJAPOLIDE B]
< 5.00: [1] | [2] | [3] | [4] | [5] | [6] | [7] | [8]

CC1=C2[C@H](O)C3=C(C=O)[C@H]4C[C@H]4[C@]3(C)C[C@@H]2OC1=O [CHLORAJAPOLIDE A]
< 5.00: [1] | [2] | [3] | [4] | [5] | [6] | [7] | [8]

CC1=C2C[C@@H]3[C@@](C)(C[C@@H]2OC1=O)[C@@H]1C[C@@H]1[C@]3(O)CO [CHLORAJAPOLIDE D]
< 5.00: [1] | [2] | [3] | [4] | [5] | [6] | [7] | [8]

C/C=C(\C)C(=O)OC[C@@]1(O)C2[C@@H](O)C3=C(COC(=O)CCC(=O)OC)C(=O)O[C@@]34[C@@H]3C5=C(C[C@H]4[C@@]2(C)[C@@H]2C[C@@H]21)[C@H]1C[C@H]1[C@]5(C)[C@@H](O)C(=O)/C3=C(/C)C(=O)OC (some centres undefined) [CHLORAJAPONOL]
< 5.00: [1] | [2] | [3] | [4] | [5] | [6] | [7] | [8]

C=C1[C@H]2C[C@H]2[C@]2(C)C[C@]3(O[C@@H]4O[C@H](CO)[C@@H](O)[C@H](O)[C@H]4O)OC(=O)C(C)=C3C[C@@H]12 [CHLORAJAPOSIDE]
< 5.00: [1] | [2] | [3] | [4] | [5] | [6] | [7] | [8]

CC1=C2CC3=C(CO)[C@H]4C[C@H]4[C@]3(C)C[C@@H]2OC1=O [CHLORAJAPOLIDE C]
< 5.00: [1] | [2] | [3] | [4] | [5] | [6] | [7] | [8]

CO[C@@]12OC(=O)C(CO)=C1C[C@H]1[C@H](COC(C)=O)[C@H]3C[C@H]3[C@]1(C)[C@@H]2O [CHLORAJAPOLIDE E]
< 5.00: [1] | [2] | [3] | [4] | [5] | [6] | [7] | [8]

CC1=C2C[C@@H]3[C@@](C)(C[C@]2(O)OC1=O)[C@H](O)CC[C@@]3(C)O [CHLORAEUDOLIDE]
< 5.00: [1] | [2] | [3] | [4] | [5] | [6] | [7] | [8]

From ChEMBL document CHEMBL1667727, “Sesquiterpenes from Chloranthus japonicus” (J Nat Prod, 2011)
